From publication PMC7526717 (Journal of Clinical Oncology, 2020)
Several values for one entry are separate records, joined by “and”; a condition that tells them apart may be missing. Equal values may be shown once. Entries after “also recorded” stand apart in the source; their conditions may differ. Read-outs that look alike come from different tables or passages of the source.

Columns and labels:
metastatic GIST = conditions: first-line; cited from earlier work
PDGFRB = conditions: cited from earlier work
BRAF = conditions: cited from earlier work
[1] = Plasma pharmacokinetics in patients; type: in vivo, human
[2] = Phase I study safety: TEAEs, DLTs, MTD; type: in vivo, human; conditions: for MTD: maximum dose evaluated 200 mg twice a day
Summary of the method: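 Oral test compound was given at 20-200 mg twice a day or 100-250 mg once daily in 28-day cycles, using pharmacologically guided 3 + 3 escalation. A level was safe with zero DLTs in three or one in six patients. AEs were recorded from consent to 30 days after last dose and investigator-graded by CTCAE v4.03. Safety population: all patients dosed.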

advanced GIST = conditions: cited from earlier work
VEGFR2 = conditions: cited from earlier work
TIE2 = conditions: cited from earlier work
[3] = tested on: advanced gastrointestinal stromal tumor (GIST); test: Phase I study efficacy, investigator assessed, RECIST version 1.1; type: in vivo, human; conditions: 150 mg once daily
Summary of the method: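 Patients with advanced GIST after ≥1 prior systemic therapy received oral test compound 150 mg once daily in 28-day cycles, in dose-escalation or expansion. Imaging at screening, after cycles 2, 4 and 6, then every three cycles and at final visit. Responses were investigator-assessed per RECIST 1.1 and confirmed about 28 days later. Intent-to-treat population, grouped by line of therapy.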

GIST [4] = conditions: cited from earlier work
GIST [5] = conditions: cited from earlier work; remark: listed apart in the source
[6] = 150 mg once daily, cycle 1 day 15

## Cc1ccc(NC(=O)c2ccc(CN3CCN(C)CC3)cc2)cc1Nc1nccc(-c2cccnc2)n1 [imatinib]
Metastatic GIST
  mPFS: 1.7-2 years

## CCn1c(=O)c(-c2cc(NC(=O)Nc3ccccc3)c(F)cc2Br)cc2cnc(NC)cc21 [Ripretinib, 1-[4-bromo-5-[1-ethyl-7-(methylamino)-2-oxo-1,2-dihydro-1,6-naphthyridin-3-yl]-2-fluorophenyl]-3-phenylurea]
PDGFRB
  inhibition in vitro: inhibits
BRAF
  inhibition in vitro: inhibits
[1]; [6]
  Cmax higher compared with cycle 1 day 1: 61%
[1]; 150 mg once daily, cycle 1 day 15 vs day 1
  accumulation on the basis of AUC0-12h: 66%
[1]; human, plasma, oral, time to Tmax, single doses, fasting, cycle 1 day 1
  Tmax: 2 to 10 h
[1]; single doses with PK data for at least 10 patients
  CV% for Cmax and AUC0-24h: 35%-60%
[2]; 100 mg twice a day (n = 12)
  DLT: asymptomatic grade 3 lipase elevation
[2]; 150 mg once daily (n = 12)
  DLT: asymptomatic grade 4 creatine phosphokinase increase
[2]; 200 mg twice a day (n = 7)
  DLT: asymptomatic grade 3 lipase elevation
[2]; GIST, 150 mg once daily
  Alopecia, Total Grades 1–4: 88 [62.0%] No. (%) and 88 (62.0%) No. (%)
  Constipation, Total Grades 1–4: 56 [39.4%] No. (%)
  Decreased appetite, Total Grades 1–4: 48 [33.8%] No. (%)
  Diarrhea, Total Grades 1–4: 47 [33.1%] No. (%)
  Fatigue, Total Grades 1–4: 78 [54.9%] No. (%)
  Lipase increased, Grade 3/4: 25 (17.6%) No. (%)
  Myalgia, Total Grades 1–4: 69 [48.6%] No. (%)
  Nausea, Total Grades 1–4: 65 [45.8%] No. (%)
  PPES, Total Grades 1–4: 62 [43.7%] No. (%)
  TEAEs leading to a dose reduction: 26 (18.3%) patients (%)
  TEAEs leading to treatment interruption: 77 (54.2%) patients (%)
  Treatment-emergent SAE: abdominal pain: 14 [9.9%] n [%]
  Treatment-emergent SAE: cancer surgery: 7 [4.9%] n [%]
  Treatment-emergent SAE: death: 11 [7.7%] n [%]
  Treatment-emergent SAE: sepsis: 6 [4.2%] n [%]
  patients who discontinued study treatment because of PPES: no patients
[2]; GIST, 150 mg once daily, total
  Any TEAE: 142 (100%) No. (%)
[2]; all patients
  Any TEAE, grade 3 and 4: 173 (67.1%) No. (%)
  Any TEAE, grade All: 257 (99.6%) No. (%)
  TEAEs leading to a dose reduction: 38 (14.7%) patients (%)
  TEAEs leading to treatment interruption: 127 (49.2%) patients (%)
  Treatment-emergent SAE: abdominal pain: 17 [6.6%] n [%]
  Treatment-emergent SAE: cancer surgery: 10 [3.9%] n [%]
  Treatment-emergent SAE: death: 16 [6.2%] n [%]
  Treatment-emergent SAE: dyspnea: 8 [3.1%] n [%]
  discontinued study treatment secondary to a drug-related TEAE: 16 (6.2%) patients (%)
  treatment-emergent serious adverse event (SAE): 137 (53.1%) patients (%)
[2]; dose-escalation phase
  DLTs reported: Three
  patients at each dose level who experienced a DLT: < 33%
[2]; in vivo
  RP2D: 150 mg once daily
[2]
  MTD: no maximum tolerated dose was reached
[2]; listed as ripretinib
  MTD: not reached; also recorded: No MTD was reached
Advanced GIST
  mPFS: 6.3 month
VEGFR2
  inhibition in vitro: inhibits
TIE2
  inhibition in vitro: inhibits
[3]; fourth line or greater
  Duration of response, median (95% CI): 17.5 months
  ORR (95% CI): 7.2%
  PFS, median (95% CI): 5.5 months
  probability of PFS at 12 months: 21.2%
[3]; second line
  Duration of response, median (95% CI): 18.4 months
  ORR (95% CI): 19.4%
  PFS, median (95% CI): 10.7 months
  probability of PFS at 12 months: 33.5%
[3]; third line
  ORR (95% CI): 14.3%
  PFS, median (95% CI): 8.3 months
  probability of PFS at 12 months: 29.2%
[3]; total
  Duration of response, median (95% CI): 18.4 months
  ORR (95% CI): 11.3%

## CNC(=O)c1cc(Oc2ccc(NC(=O)Nc3ccc(Cl)c(C(F)(F)F)c3)c(F)c2)ccn1 [regorafenib]
GIST [4]
  syndromes such as PPES, grade 3: 19.7%
GIST [4]; third-line
  mPFS: ~4.8 months

## CCn1c(=O)c(-c2cc(NC(=O)Nc3ccccc3)c(F)cc2Br)cc2cnc(N)cc21 [DP-5439]
[1]; [6]
  accumulation: 4.6- to 5.3 fold
[1]; 15 days of dosing at 150 mg once daily
  exposure (AUC) relative to parent ripretinib: approximately 129%
[1]; single 150-mg doses
  exposure (AUC) relative to parent ripretinib: approximately 49%

## CCN(CC)CCNC(=O)c1c(C)[nH]c(/C=C2\C(=O)Nc3ccc(F)cc32)c1C [sunitinib]
GIST [5]
  syndromes such as PPES, grade 3: 4%
GIST [5]; second-line
  mPFS: approximately 5.6 months
